The values below come from ChEMBL document CHEMBL4513216, “Probing the Open Global Health Chemical Diversity Library for Multistage-Active Starting Points for Next-Generation Antimalarials” (ACS Infect Dis, 2020).

The data set in a line: Toxicity liver stage against HepG2, at 10uM. Set-up: test concentration 10 uM, cell line HepG2-A16-CD81EGFP. The conditions noted are these: human, HepG2-A16-CD81EGFP cells; read-out: INHIBITION
In kind it is cell-based. In outline: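 Uninfected HepG2-A16-CD81EGFP cells, 3 × 10^3 per well, 1536-well, plated on prespotted compound at 10 μM final, parasite-free screening media added to match infected plates; puromycin 10 μM positive, DMSO 0.5% negative; run in parallel with 48 h PbLuc assay at 37 °C, 5% CO2; viability by CellTiter-Glo luminescence, normalized to controls.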

On to `CNC(=O)CN1CCCC12CCN(Cc1c[nH]cn1)CC2`, for which the cytotoxicity at 10 µM was 0.312%.

Regarding `Cc1ccc(CN(CC(=O)NCC2CCOC2)c2ccc(F)cc2)o1` (stereo not drawn), the cytotoxicity at 10 µM was 9.83%.

Turning to `CCCOCCOC(=O)c1ccc2c(c1)[nH]c(=O)n2C`, the cytotoxicity at 10 µM is -16.4%.

Take `Cc1cc(C)n(-c2cccc(C(=O)Nc3n[nH]c(C4CCCO4)n3)c2)n1` (stereo not drawn): the cytotoxicity at 10 µM was -4.44%. With `CNC(=O)NC(=O)C(C)N1CCN(C2CCCC2)CC1` (stereo not drawn) the figure was -14%; with `O=C(NCCc1ccsc1)c1ccoc1`, -3.3%. With `Cc1nn(C)cc1S(=O)(=O)N[C@@H]1CCC[C@@H](n2ccnc2)[C@@H]1O` the figure was 0.651%; with `CCCNC(=O)C(C)NC(=O)CCc1ccccc1Br` (stereo not drawn), 14.5%; with `N#Cc1ccccc1OCCN1CCCC1Cn1cncn1` (stereo not drawn), -10.7%. As to `CCN1C(=O)CC(N(C)Cc2nc3ccccc3c(=O)[nH]2)C1=O` (stereo not drawn), the cytotoxicity at 10 µM was found to be 2.06%. With `COc1ccccc1C(=O)N1CC(=O)N(CC(C)C)CC(O)C1` (stereo not drawn) the figure was 4.37%; with `CN(C)CCNC(=O)c1ccc2c(-c3nccs3)noc2c1`, 9.28%. On to `CSc1ccc(C(=O)N2CC(=O)N(CC(C)(C)C)CC(O)C2)cc1` (stereo not drawn), for which the cytotoxicity at 10 µM is 8.6%. To `CS(=O)(=O)N1CCC(c2ccncn2)CC1` belongs 6.77%; to `CC1CCC(NC(=O)CNC2(c3ccc(Br)cc3)CCOCC2)CC1` (stereo not drawn), 3.46%.

On to `CNC(=O)CCc1cc(C)nc(C2CCCCN2)n1` (stereo not drawn), for which the cytotoxicity at 10 µM was -9.83%.

Take `Cc1ccnn1CCN1CCCC2(CCC(=O)N(C3CCCC3)C2)C1` (stereo not drawn): the cytotoxicity at 10 µM worked out at 5.93%. Regarding `CCN1CCN(c2ncc3c(=O)n(Cc4ccco4)ccc3n2)CC1`, the cytotoxicity at 10 µM is -15.9%. With `Cc1cnn(CC2CCCCN2Cc2noc(C3CC3)n2)c1` (stereo not drawn) the figure was -9.32%; with `O=C(CC1CC1)NC[C@]12COC[C@H]1CN(c1ncccn1)C2`, -142%. To `O=C(Nc1cnccn1)[C@@H]1CC[C@@H]2[C@@H](CCN2Cc2nccs2)O1` belongs -136%; to `Cc1ccc2c(c1)SCC(=O)N2CC(=O)N1CCCC1c1nccs1` (stereo not drawn), 12.4%; to `CCO[C@@H]1CC[C@H]2[C@H]1OCCN2C(=O)c1nn(C)c2ccccc12`, -2.69%. With `O=C(Nc1cc(-c2ccncc2)no1)C1CCC1` the figure was -12.6%; with `c1ccc(CN2CCC3(CC2)Nc2ccccc2CO3)cc1`, -0.719%; with `CSCCCNC(=O)C(c1cccc(F)c1)N(C)C` (stereo not drawn), 0.28%. As to `COC(=O)CCCn1ccnc1-c1ccccc1`, the cytotoxicity at 10 µM is -4.65%. To `CCC(O)CN1CCN(C(=O)c2ccc(Cn3cccc3)cc2)CC1` (stereo not drawn) belongs -6.54%; to `CO[C@H]1CN(C(=O)c2ccc[nH]2)[C@@H]2COC[C@H]12`, -6.04%. With `O=C(NCc1ccccc1CN1CCOCC1)c1ccc(Br)cc1F` the figure was 12.3%. With `COCCCN1CCCC(c2nccn2CC2CCC2)C1` (stereo not drawn) the figure was -3.94%; with `COC(=O)CCCn1ccnc1-c1ccc(OC)c(F)c1F`, -2.8%; with `COC(=O)COc1ccc(-c2noc(C3CCCO3)n2)cc1` (stereo not drawn), 1.07%.

For `Cc1nc(-c2ccccc2)n(CC(=O)NC(C)(C)C)n1`, the cytotoxicity at 10 µM is -16%. With `O=C(CSc1ccc(Br)cc1)NS(=O)(=O)c1ccc2c(c1)OCCO2` the figure was -5.51%; with `COc1cc(OC)c(C2Nc3cc(Cl)ccc3C3=NCCN32)cc1OC` (stereo not drawn), -3.14%; with `Oc1nc(-c2cnccn2)nc2c1CCN(Cc1ccccn1)C2`, 1.51%. With `O=C(CN1CCN(CCO)CC1)NCCc1c(F)cccc1F` the figure was -9.83%; with `O=C(CC1CCCO1)NCc1ccc(Br)cc1F` (stereo not drawn), 4.72%. To `CCCc1noc(CN2CCCC2c2noc(C3CC3)n2)n1` (stereo not drawn) belongs -13%. `Cc1cccc(N2CCCC3(C2)CN(c2nncs2)CCO3)c1` (stereo not drawn): the cytotoxicity at 10 µM turned out to be 9%. To `Cc1ccccc1OCCC(=O)NC(C)c1nnc2n1CCCCC2` (stereo not drawn) belongs -12.3%. With `COCCN1CCCC(Cc2cnc(-c3c(C)nn(C)c3C)cn2)C1` (stereo not drawn) the figure was -2.56%. With `CN(C)C1CC2(CCN(C(=O)NC3CC3)CC2)c2ccccc21` (stereo not drawn) the figure was -112%. With `Cn1cccc1C(=O)N1Cc2c(CN3CCCCC3)nn(C)c2C1`, the cytotoxicity at 10 µM is 1.25%. To `CCc1c(C(=O)N2CC[C@H](N3CCOCC3)[C@H](CCCO)C2)csc1C` belongs -141%.

For the compound `Cn1cc(CN2CCc3c(nnn3C)C2COCc2ccccc2)cn1` (stereo not drawn), the cytotoxicity at 10 µM was -126%. With `COc1ccc(-c2nc3c([nH]2)CCNC3)c(OC)c1OC` the figure was 0.786%; with `CC(C)(C)CNS(=O)(=O)C1CS(=O)(=O)c2ccccc21` (stereo not drawn), 14.3%. To `COc1ccc(CN2CCC3(CC2)CCN(CC(C)C)C3=O)cc1` belongs 3.17%.

With `CSCCc1ccc(NC(=O)NCc2ccnc(N(C)C)c2)cc1`, the cytotoxicity at 10 µM amounted to 0.661%. As for `CN1CCC(NC(=O)CCCc2cc(Cl)sc2Cl)C1=O` (stereo not drawn), the cytotoxicity at 10 µM was -2.46%. With `COc1ccc(F)cc1S(=O)(=O)NCC(O)c1sccc1C` (stereo not drawn) the figure was -0.269%; with `O=C(COCC1CC1)N1CCCC1c1nc(-c2ccccc2F)c[nH]1` (stereo not drawn), -0.025%. Turning to `Cc1nc(CN2CCC(CNC(=O)C3(C#N)CCCC3)CC2)oc1C`, the cytotoxicity at 10 µM amounted to 1.29%. To `CC1CN(c2ccc(CNC(=O)NCCn3ccnc3)cn2)CCO1` (stereo not drawn) belongs 8.4%; to `O=C(c1cc(F)ccc1O)N1CCN(C2CCOCC2)CC1`, -4.9%. Turning to `Cc1nc(Oc2ccccc2Cl)sc1C(=O)O`, the cytotoxicity at 10 µM was -11.9%. `CN1CCN(S(C)(=O)=O)Cc2cccnc21`: the cytotoxicity at 10 µM is -112%. On to `Cc1nccc(C2CCCCN2Cc2cccc(F)c2)n1` (stereo not drawn), for which the cytotoxicity at 10 µM is -11.6%. With `Cc1cc(C)c(CNC(=O)C(C)Oc2cccc(C#N)c2)c(=O)[nH]1` (stereo not drawn) the figure was 7.42%; with `CCN(CC)S(=O)(=O)N1C[C@@H](c2ccccc2)[C@H]2[C@H]1CCCCCN2C`, -10.4%; with `Cc1cn2nc(Sc3nnnn3C)sc2n1`, 17.3%. `O=C(NCCCn1cccn1)C1(c2ccc(F)cc2)CC1`: the cytotoxicity at 10 µM was -6.13%. To `CC(=O)N1C[C@@H]2CN(S(=O)(=O)C3CC3)CCO[C@@H]2C1` belongs -107%; to `CCCS(=O)(=O)Nc1ccc2c(c1)OCC(C)(C)C(=O)N2C`, -10.8%; to `CC(C)Oc1ncc(C(=O)N2CCc3ccc(O)cc3C2)cc1Cl`, 1.61%. For the compound `O=C(Nc1cccc(N2CCN(CC3CC3)CC2)c1)C1CCOC1` (stereo not drawn), the cytotoxicity at 10 µM came to 1.68%. With `O=c1oc(-c2ccc(F)cc2)nn1CN1CCSCC1`, the cytotoxicity at 10 µM stood at 0.449%. To `CCCc1nn(C2CCCN(C(C)C)C2=O)c(=O)o1` (stereo not drawn) belongs -6.11%; to `CC(C)CC1SCC(=O)Nc2c1cnn2C1CCCC1` (stereo not drawn), -2.17%. Take `Cc1ccc(CN2CC[C@@H](O)[C@@H]2Cc2ccccc2)o1`: the cytotoxicity at 10 µM was 1.73%.

As to `CC1CCN(c2nc3cn(-c4ccc(F)cc4)c(=O)c-3c[nH]2)CC1`, the cytotoxicity at 10 µM is 3.47%. With `COc1cccc(C2CCN2C(=O)c2cc(C(C)C)on2)c1` (stereo not drawn) the figure was -2.96%.

`CCNc1ccnc(N2CCCC(CCOC)(C(=O)O)C2)n1` (stereo not drawn): the cytotoxicity at 10 µM stood at 2.84%. As to `Cc1nc(CNC(=O)N2CCN(c3ccc(Cl)cn3)CC2)no1`, the cytotoxicity at 10 µM was -13.1%. With `CC(C)n1ccnc1C1CCN(C(=O)N2CCCC2)CC1`, the cytotoxicity at 10 µM was 0.386%. Regarding `Cc1ccc(-c2nc(CN3CCOCC3)no2)cc1N1CCNC1=O`, the cytotoxicity at 10 µM was -5.73%. As for `Cn1ccnc1CN1CCN2C[C@H](OCc3cccnc3)C[C@H]2C1`, the cytotoxicity at 10 µM is -1.29%. Consider `CCS(=O)(=O)N1CCC2(C1)C(=O)N(C)CCN2Cc1ccncc1` (stereo not drawn), for which the cytotoxicity at 10 µM was -4.78%.

With `CC(=O)N1CCCC1c1csc(Nc2cnccn2)n1` (stereo not drawn), the cytotoxicity at 10 µM is 2.09%. On to `Cc1cnn(C2CCCN(C(=O)c3cn(-c4ccccc4)nn3)C2)c1` (stereo not drawn), for which the cytotoxicity at 10 µM is -22.1%. In the case of `CC(C)c1nnc(CNc2nc(-c3cccnc3)nc3c2CCC3)n1C`, the cytotoxicity at 10 µM stood at 8.74%. To `CNC(=O)C1(c2cnccn2)CCCN1C(=O)c1ccccc1C` (stereo not drawn) belongs -16.5%; to `Cc1ccc(OCC(=O)NS(=O)(=O)c2cccnc2)cc1C`, 4.36%; to `Cc1cnn(CC2CCCN2CC(=O)Nc2cc(C(C)C)no2)c1` (stereo not drawn), 4.23%. With `CCn1cc(S(=O)(=O)N2CCCC3(CC=CNC3=O)C2)cn1` (stereo not drawn) the figure was -2.92%; with `CC(Cn1cccn1)NCC(=O)N(C)Cc1ccsc1` (stereo not drawn), -7.32%; with `COCc1nc2cc(NCc3nc(C)cs3)ccc2o1`, -2.57%. To `CC1CN(C)c2ccccc2CN1C(=O)c1ccncc1F` (stereo not drawn) belongs -16.9%; to `Cc1cc(NCC2CCN(c3ccccc3)C2)n2ncnc2n1` (stereo not drawn), 67%; to `Cc1ccc(-c2cc(CNc3ncnc4c3CCNCC4)no2)cc1`, 13%. `Cc1nn(C)c2cn(CC(=O)N3CCN(c4ccccc4)CC3)nc12`: the cytotoxicity at 10 µM was determined as 6.94%.

On to `COc1ccccc1CN(CCCn1ccnc1)CC1CCOC1` (stereo not drawn), for which the cytotoxicity at 10 µM amounted to 11%. To `COc1ccc(C(N)=O)cc1NCc1nc(-c2cccs2)oc1C` belongs 1.83%; to `COCCN1CCN(Cc2cccc(C(=O)N(C)C)c2)CC1C` (stereo not drawn), 5%; to `Cc1ccc(C(=O)N2CC[C@H]3[C@H]2CCN3CC2CCOCC2)cc1F`, -83.3%.

As to `c1cc2nccc(CC3CCCN(Cc4ncc[nH]4)CC3)c2cn1` (stereo not drawn), the cytotoxicity at 10 µM is -2.06%.
